Reference: ChEMBL document CHEMBL1134834, “Quinoxalinylethylpyridylthioureas (QXPTs) as potent non-nucleoside HIV-1 reverse transcriptase (RT) inhibitors. Further SAR studies and identification of a novel orally bioavailable hydrazine-based antiviral agent” (J Med Chem, 2001)
The source made the active and inactive calls. No cut-off for these calls is given here.

Experiments:
[1] = Selectivity index was determined in C8166 cells; type: functional
Procedure, shortened: (§1)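 C8166 CD4+ T-cell line (HTLV-I genome, only tat expressed) acutely infected with lymphocytotropic HIV-1 IIIB. […] Read-out is HIV-p24 antigen in supernatants. AZT positive control was run at the same time. SI = IC50/EC50.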

[2] = system: C8166; test: (§2) Concentration which results in 50% survival of uninfected untreated control C8166 cells (cytotoxicity of the compound); type: cell-based; conditions: Homo sapiens
Procedure, shortened: (§3)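 Toxicity in uninfected C8166 cells by MTT reduction to formazan, read spectrophotometrically.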

[3] = system: CEM-SS; test: (§4) Concentration which results in 50% survival of uninfected untreated control CEM-SS cells (cytotoxicity of the compound); type: cell-based; conditions: Homo sapiens
[4] = Selectivity index was determined in CEM-SS cells; type: functional
Procedure, shortened: (§5)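 CEM-SS T4 lymphocytes infected with wild-type HIV-1. Protection from virus-induced cell death is scored against an AZT-treated positive control run under identical conditions. […] SI = IC50/EC50.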

[5] = system: Human immunodeficiency virus 1; test: Concentration which produces a 50% survival of HIV-1 infected cells relative to uninfected control C8166 cells; type: functional, organism-based; conditions: Human immunodeficiency virus 1, C8166
[6] = target: Human immunodeficiency virus type 1 reverse transcriptase (Human immunodeficiency virus 1, UniProt Q72547, Y181I); test: Inhibition of HIV-1 Mutant HIV-1 RT enzymes containing the single amino acid substitution Y181I
[7] = system: C8166; test: Synergistic antiviral activity with AZT (DDI), against HIV-IIIB in C8166 cells; type: functional, cell-based; conditions: Homo sapiens
Procedure, shortened: (§6)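 C8166 cells infected with HIV-IIIB and treated with compound combined with AZT (or DDI). Combination index calculated by the Chou-Talalay multiple drug effect analysis under both mutually exclusive and mutually nonexclusive assumptions.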

[8] = system: CEM-SS; test: Concentration which produces a 50% survival of HIV-1 infected cells relative to uninfected control CEM-SS cells (in vitro anti-HIV activity); type: functional, cell-based; conditions: Homo sapiens; procedure, shortened: as §5
[9] = system: C8166; test: Antiviral activity alone against HIV-IIIB in C8166 cells; type: functional, cell-based; conditions: Homo sapiens; procedure, shortened: as §1
[10] = system: CEM-SS; test: as §4; type: functional, cell-based; conditions: Homo sapiens, read-out: IC50 (the source's name)
[11] = system: C8166; test: as §2; type: functional, cell-based; conditions: Homo sapiens; procedure, shortened: as §3
[12] = target: Human immunodeficiency virus type 1 reverse transcriptase (Human immunodeficiency virus 1, UniProt Q72547, Y188L); test: Inhibition of HIV-1 Mutant HIV-1 RT enzymes containing the single amino acid substitution Y188L
[13] = system: Daudi; test: Cytotoxicity on Daudi Human(DH) cell line (O.D.=0.129+/-0.018); type: functional; conditions: read-out: TC50 (the source's name)
[14] = system: Human immunodeficiency virus 1; test: Inhibition of HIV-1-p24 antigen production in monocyte-macrophages (in vitro anti-HIV-1 activity); type: functional, organism-based
Procedure, shortened: (§7)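 Macrophages from adherent PBMC (10^6/mL, RPMI-1640 with 20% heat-inactivated FCS), 10^5 per well, >95% pure, infected with monocytotropic HTLV-III Ba-L. Antiviral activity read 14 days after infection. […] SI = IC50/EC50. AZT control run in parallel.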

[15] = Selectivity index between IC50 of HIV-1-p24 and EC50 of HIV-1-p24 (IC50/EC50); type: functional; procedure, shortened: as §7
[16] = system: Human immunodeficiency virus 1; test: Inhibition of HIV-1-p24 antigen production in monocyte-macrophages (cytotoxicity of the compound); type: organism-based; procedure, shortened: as §7
[17] = target: Human immunodeficiency virus type 1 reverse transcriptase (Human immunodeficiency virus 1, UniProt Q72547, V106A); test: Inhibition of HIV-1 Mutant HIV-1 RT enzymes containing the single amino acid substitution V106A
[18] = target: T1, Human immunodeficiency virus type 1 reverse transcriptase (Human immunodeficiency virus 1, UniProt Q72547); test: Inhibition of HIV-1 Mutant HIV-1 RT enzymes containing the single amino acid substitution […]
[19] = system: NIH3T3; test: Cytotoxicity on 3T3 fibroblasts (3T3F) murine cell line (O.D.=0.131+/-0.014); type: functional; conditions: Mus musculus, read-out: TC50 (the source's name)
[20] = system: C8166; test: Synergistic antiviral activity of AZT (DDI) with the compound, against HIV-IIIB in C8166 cells; type: functional, cell-based; conditions: Homo sapiens; procedure, shortened: as §6
[21] = target: T1, Human immunodeficiency virus type 1 reverse transcriptase; test: Inhibition of HIV-1 wild-type RT
[22] = organism: Mus musculus; test: Cytotoxicity on NSO murine cell line (O.D.=0.125+/-0.015); type: functional; conditions: read-out: TC50 (the source's name)
[23] = (§8) Cytotoxicity on normal human lymphocytes(HL) (O.D.=0.114+/-0.01); type: functional; conditions: read-out: TC50 (the source's name)
[24] = target: Human immunodeficiency virus type 1 reverse transcriptase (Human immunodeficiency virus 1, UniProt Q72547, K103N); test: Inhibition of HIV-1 Mutant HIV-1 RT enzymes containing the single amino acid substitution K103N
[25] = Selectivity index (IC50/EC50) was determined in CEM-SS cells; type: functional
Procedure, shortened: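 CEM-SS (T4 lymphocyte) cells infected with wild-type HIV-1 were scored for protection from virus-induced cell death. […] SI = IC50/EC50. An AZT-treated positive control was run in parallel under identical conditions.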

[26] = Selectivity index (IC50/EC50) was determined in C8166 cells; type: functional
[27] = organism: Homo sapiens; test: as §8; type: functional; conditions: read-out: TC50 (the source's name)
[28] = system: C8166; test: Synergistic antiviral activity with AZT (DDI), against HIV-IIIB in C8166 cells (combination index in association with DDI); type: functional, cell-based; conditions: Homo sapiens; procedure, shortened: as §6
[29] = system: C8166; test: Concentration which produces a 50% survival of HIV-1 infected cells relative to uninfected control C8166 cell (in vitro anti-HIV activity); type: functional, cell-based; conditions: Homo sapiens
[30] = system: NSO; test: Cytotoxicity against NSO murine cell line (O.D.=0.125+/-0.015); type: functional; conditions: Mus musculus, read-out: TC50 (the source's name)
[31] = system: Mus musculus; test: Area under curve was determined after oral administration in mice; type: ADME, organism-based; conditions: in vivo
Procedure, shortened: (§9)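 Mice dosed at 20 mg/kg, either subcutaneously or orally; plasma drug level measured by HPLC with an internal standard; n = 3 per point. Cmax and tmax read from the concentration-time curves. Clearance assumes complete subcutaneous absorption. Elimination t1/2, Vd and AUC derived from plasma curves. Relative oral bioavailability computed as oral AUC over subcutaneous AUC.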

[32] = Half life period was determined after subcutaneous administration of a dose of 20 mg/kg in mice; type: ADME, organism-based; design: dose 20 mg/kg, route subcutaneous; conditions: mouse, in vivo, sc; procedure, shortened: as §9
[33] = system: Mus musculus; test: Volume distribution was determined after subcutaneous administration of a dose of 20 mg/kg in mice; type: ADME, organism-based; design: dose 20 mg/kg, route subcutaneous; conditions: in vivo, sc; procedure, shortened: as §9
[34] = system: C8166; test: Synergistic antiviral activity of AZT (DDI) with the compound, against HIV-IIIB in C8166 cells (combination index in association with DDI); type: functional, cell-based; conditions: Homo sapiens; procedure, shortened: as §6
[35] = system: Mus musculus; test: Area under curve was determined after subcutaneous administration of a dose of 20 mg/kg in mice; type: ADME, organism-based; design: dose 20 mg/kg, route subcutaneous; conditions: in vivo, sc; procedure, shortened: as §9
[36] = system: Daudi; test: Cytotoxicity against Daudi Human(DH) cell line (O.D.=0.129+/-0.018); type: functional; conditions: read-out: TC50 (the source's name)
[37] = Half life period was determined after oral administration in mice; type: ADME, organism-based; conditions: mouse, in vivo; procedure, shortened: as §9
[38] = Bioavailability was determined after subcutaneous administration of a dose of 20 mg/kg in mice; type: ADME, organism-based; conditions: mouse, in vivo, po, in the assay text read “oral” for “subcutaneous”; procedure, shortened: as §9
[39] = Cytotoxicity against normal human lymphocytes(HL) (O.D.=0.114+/-0.01); type: functional; conditions: read-out: TC50 (the source's name)
[40] = Subcutaneous absorption was determined fter subcutaneous administration of a dose of 20 mg/kg in mice; type: ADME, organism-based; design: dose 20 mg/kg, route subcutaneous; conditions: mouse, in vivo, sc; procedure, shortened: as §9
[41] = system: NIH3T3; test: Cytotoxicity against 3T3 fibroblasts (3T3F) murine cell line (O.D.=0.131+/-0.014); type: functional; conditions: Mus musculus, read-out: TC50 (the source's name)
[42] = target: Human immunodeficiency virus type 1 protease (Human immunodeficiency virus 1) (UniProt Q72874); test: Inhibition of HIV-1 Mutant HIV-1 RT enzymes containing the single amino acid substitution K103N; NA means Not active
Procedure, shortened: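 Template poly(rA)oligo(dT) 10:1 (0.3 µM 3′-OH ends) with 10 µM [3H]-dTTP, 37 °C. TCA-precipitable radioactivity counted. Ki from Lineweaver-Burk and Dixon plots, inhibitor 0.2-5 Ki, triplicate.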

Row | SMILES | SI [1] | IC50 [3] | SI [4] | EC50 [5] | Ki [6] | EC50 [7] | EC50 [8] | EC50 [9] | CC50 [10] | IC50 [11] | Ki [12] | CC50 [13] | EC50 [14] | IC50 [16] | Ki [17] | Ki [18] | CC50 [19] | EC50 [20] | Ki [21] | CC50 [22] | further results
1 | Cc1cn([C@H]2C[C@H](N=[N+]=[N-])[C@@H](CO)O2)c(=O)[nH]c1=O [ZIDOVUDINE] | >250 | > 1 µM | 526 | 0.4 µM | – | – | – | – | – | – | – | – | – | – | – | – | – | – | – | – | IC50 [2]: > 100 µM
2 | O=c1c2cccn2c2cccc(F)c2n1CC/N=C(\S)Nc1ccc(Br)cn1 | 7990 | – | >43 | 0.025 µM | 0.2 µM | 0.002 µM | 0.00047 µM | 0.025 µM | > 0.02 µM | 200 µM | 0.2 µM | 1000 µM | 0.002 µM | 17 µM | 0.015 µM | 0.17 µM | 1000 µM | 0.003 µM | 0.009 µM | 1000 µM | SI [15]: 8800; CC50 [23]: 960 µM; Ki [24]: 0.16 µM
3 | O=c1c2cccn2c2ncccc2n1CCNC(=S)Nc1ccc(Br)cn1 | – | – | – | 0.124 µM | 0.4 µM | 0.05 µM | 0.0052 µM | 0.124 µM | > 2 µM | 11 µM | 0.13 µM | 690 µM | – | – | 0.05 µM | 0.095 µM | 690 µM | 0.015 µM | 0.009 µM | 700 µM | SI [25]: >380; SI [26]: 89; CC50 [27]: 680 µM; Ki [24]: 0.25 µM
4 | O=C(NNc1nc2ccccc2n2cccc12)c1cnccn1 | – | – | – | – | 2.5 µM | – | – | 0.45 µM | – | 18 µM | 1.8 µM | – | 0.2 µM | 25 µM | 0.8 µM | 0.3 µM | – | – | 0.19 µM | – | EC50 [28]: 0.14 µM; EC50 [29]: 0.4 µM; CC50 [30]: 870 µM; AUC [31]: 21.7 nM hr-1 ml-1; half-life [32]: 1.5 h; Vd [33]: 3 L/kg; EC50 [34]: 0.098 µM; AUC [35]: 48.7 nM hr-1 ml-1; CC50 [36]: 860 µM; half-life [37]: 1.4 h; bioavailability [38]: 45%; CC50 [39]: 870 µM; Tmax [40]: 2 h; CC50 [41]: 880 µM
5 | O=c1c2cccn2c2c(F)cc(F)cc2n1CC/N=C(\S)Nc1ccc(Br)cn1 | – | > 2 µM | >23 | – | – | – | 0.085 µM | – | – | – | – | – | – | – | – | – | – | – | – | – | NA [42]: inactive
6 | O=c1c2cccn2c2c(F)cc(F)cc2n1CCNC(=S)Nc1ccc(Br)cn1 | – | – | – | – | 1.6 µM | – | – | – | – | – | 0.45 µM | – | – | – | 0.03 µM | 0.1 µM | – | – | 0.022 µM | – | –
